How the values were obtained:
Acinetobacter baumannii [1] = experiment: Antibacterial activity against carbapenem resistant Acinetobacter baumannii isolate PR-423 assessed as inhibition of bacterial growth at 1:1 compound to sulbactam concentration by microdilution method; type: functional
In short: (§1)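 Iron-depleted (Chelex-treated) cation-adjusted Mueller-Hinton broth microdilution; inoculum 6 × 10^4 cfu/mL. Test agent and sulbactam mixed 1:1 by mass and serially 2-fold diluted together. MIC in μg/mL.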

Acinetobacter baumannii [2] = experiment: Antibacterial activity against carbapenem susceptible Acinetobacter baumannii isolate PR-452 assessed as bacterial growth inhibition by microdilution method; type: functional
In short: (§2)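 Broth microdilution MIC in iron-depleted (Chelex resin-treated) cation-adjusted Mueller-Hinton broth, following the protocol used for siderophore-containing antibiotics. Inoculum was lowered to 6 × 10^4 cfu/mL.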

Acinetobacter baumannii [3] = experiment: Antibacterial activity against carbapenem resistant Acinetobacter baumannii isolate PR-459 assessed as inhibition of bacterial growth in presence of 20 ug/ml sulbactam by microdilution method; type: functional; conditions: dose 20 µg/ml
[4] = Solubility of compound in pH 7.5 phosphate buffer by nephelometry; type: physicochemical
Acinetobacter baumannii [5] = experiment: Antibacterial activity against carbapenem susceptible Acinetobacter baumannii isolate PR-478 assessed as inhibition of bacterial growth at 1:1 compound to sulbactam concentration by microdilution method; type: functional
In short: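 Broth microdilution MIC in Chelex-treated, iron-depleted cation-adjusted Mueller-Hinton broth, inoculum 6 × 10^4 cfu/mL. Compound and sulbactam combined 1:1 by mass in a 2-fold dilution series.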

Pseudomonas aeruginosa [6] = experiment: Antibacterial activity against wild type Pseudomonas aeruginosa isolate PR-699 assessed as inhibition of bacterial growth by microdilution method; type: functional; in short: as §2
[7] = Substrate activity at IMP-1 (unknown origin) assessed as ratio of Kcat to Km by measuring hydrolysis by spectrophotometry; type: ADME
In short: (§3)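 Substrate hydrolysis (600 μM start) followed at 336 nm (Δε336 = −4362 M−1 cm−1, 0.2 cm cuvette) to completion; velocities over 10 s intervals along progress curve; Km, Vmax from double reciprocal plot, kcat = Vmax/[E].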

Acinetobacter baumannii [8] = experiment: Antibacterial activity against carbapenem susceptible Acinetobacter baumannii isolate PR-340 assessed as bacterial growth inhibition by microdilution method; type: functional; in short: as §2
Pseudomonas aeruginosa [9] = experiment: Antibacterial activity against wild type Pseudomonas aeruginosa isolate PR-680 leucine at 533 residue assessed as inhibition of bacterial growth by microdilution method; type: functional; in short: as §2
Pseudomonas aeruginosa [10] = experiment: Antibacterial activity against Pseudomonas aeruginosa AR-BANK#0229 infected in sc dosed thigh infection mouse model assessed as reduction in CFU treated four times at 6 hrs interval measured at 26 hrs after infection; type: functional, organism-based
In short: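 Neutropenic mice (cyclophosphamide) inoculated intramuscularly with 1.02 × 10^6 CFU/mouse. Drug given SC at 50 and 100 mg/kg q6h at 2, 8, 14 and 20 h post-infection. Thighs harvested at 26 h and weighed. Thigh CFU/g compared with the 2 h baseline (Δ reported) and with vehicle, using one-way ANOVA with Dunnett's test.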

Acinetobacter baumannii [11] = experiment: Antibacterial activity against carbapenem resistant Acinetobacter baumannii isolate PR-319 assessed as inhibition of bacterial growth at 1:1 compound to sulbactam concentration by microdilution method; type: functional; in short: as §1
Acinetobacter baumannii [12] = experiment: Antibacterial activity against carbapenem susceptible Acinetobacter baumannii isolate PR-434 assessed as bacterial growth inhibition by microdilution method; type: functional; in short: as §2
Acinetobacter baumannii [13] = experiment: Antibacterial activity against carbapenem resistant Acinetobacter baumannii isolate PR-423 assessed as inhibition of bacterial growth in presence of 20 ug/ml sulbactam by microdilution method; type: functional; conditions: dose 20 µg/ml
Acinetobacter baumannii [14] = experiment: Antibacterial activity against carbapenem resistant Acinetobacter baumannii isolate PR-319 assessed as inhibition of bacterial growth in presence of 20 ug/ml sulbactam by microdilution method; type: functional; conditions: dose 20 µg/ml
Pseudomonas aeruginosa [15] = experiment: Antibacterial activity against wild type Pseudomonas aeruginosa isolate PR-672 assessed as inhibition of bacterial growth by microdilution method; type: functional; in short: as §2
Acinetobacter baumannii [16] = experiment: Antibacterial activity against carbapenem resistant Acinetobacter baumannii isolate PR-387 assessed as inhibition of bacterial growth at 1:1 compound to sulbactam concentration by microdilution method; type: functional; in short: as §1
[17] = target: Penicillin-binding protein 3 (Pseudomonas aeruginosa, UniProt Q51504); experiment: Inhibition of Pseudomonas aeruginosa PBP3 assessed as reduction in fluorescence intensity using Bocillin-protein as fluorescent substrate preincubated for 20 mins measured after 20 mins by SDS PAGE analysis
In short: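 Purified soluble P. aeruginosa PBP3 at 1.6 μM in 10 mM PBS, pH 7.4. Preincubated with increasing compound concentrations for 20 min at 37 °C, then 50 μM Bocillin added for a further 20 min. Stopped with SDS loading dye and 2 min boiling, then run on SDS-PAGE and imaged at 365 nm. IC50 taken as the concentration halving Bocillin-labelled band fluorescence.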

[18] = Antibacterial activity against carbapenem susceptible Acinetobacter nosocomialis isolate PR-362 assessed as inhibition of bacterial growth in presence of 20 ug/ml sulbactam by microdilution method; type: functional; conditions: dose 20 µg/ml
In short: (§4)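 MIC by broth microdilution using iron-depleted (Chelex-treated) cation-adjusted Mueller-Hinton broth and 6 × 10^4 cfu/mL inoculum. Compound serially diluted with sulbactam held constant at 20 μg/mL.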

Acinetobacter baumannii [19] = experiment: Antibacterial activity against carbapenem susceptible Acinetobacter baumannii isolate PR-464 assessed as inhibition of bacterial growth in presence of 20 ug/ml sulbactam by microdilution method; type: functional; conditions: dose 20 µg/ml; in short: as §4
Acinetobacter baumannii [20] = experiment: Antibacterial activity against carbapenem susceptible Acinetobacter baumannii isolate PR-478 assessed as inhibition of bacterial growth in presence of 20 ug/ml sulbactam by microdilution method; type: functional; conditions: dose 20 µg/ml; in short: as §4
Acinetobacter baumannii [21] = experiment: Antibacterial activity against carbapenem resistant Acinetobacter baumannii isolate PR-384 assessed as bacterial growth inhibition by microdilution method; type: functional
In short: (§5)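 Broth microdilution in Chelex-treated, iron-depleted cation-adjusted Mueller-Hinton broth, following the protocol used for siderophore-containing antibiotics; inoculum lowered to 6 × 10^4 cfu/mL; MIC read as growth inhibition, in μg/mL.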

Acinetobacter baumannii [22] = experiment: Antibacterial activity against carbapenem susceptible Acinetobacter baumannii isolate PR-464 assessed as bacterial growth inhibition by microdilution method; type: functional; in short: as §2
Pseudomonas aeruginosa [23] = experiment: Antibacterial activity against wild type Pseudomonas aeruginosa isolate PR-688 leucine at 533 residue assessed as inhibition of bacterial growth by microdilution method; type: functional; in short: as §2
[24] = Substrate activity at VIM-2 (unknown origin) assessed as ratio of Kcat to Km by measuring hydrolysis by spectrophotometry; type: ADME; in short: as §3
Acinetobacter baumannii [25] = experiment: Antibacterial activity against carbapenem resistant Acinetobacter baumannii isolate PR-401 assessed as inhibition of bacterial growth at 1:1 compound to sulbactam concentration by microdilution method; type: functional; in short: as §1
Acinetobacter baumannii [26] = experiment: Antibacterial activity against carbapenem resistant Acinetobacter baumannii isolate PR-384 assessed as inhibition of bacterial growth at 1:1 compound to sulbactam concentration by microdilution method; type: functional; in short: as §1
Acinetobacter baumannii [27] = experiment: Antibacterial activity against carbapenem resistant Acinetobacter baumannii isolate PR-380 assessed as inhibition of bacterial growth at 1:1 compound to sulbactam concentration by microdilution method; type: functional; in short: as §1
Acinetobacter baumannii [28] = experiment: Antibacterial activity against carbapenem resistant Acinetobacter baumannii isolate PR-482 assessed as inhibition of bacterial growth at 1:1 compound to sulbactam concentration by microdilution method; type: functional; in short: as §1
Acinetobacter baumannii [29] = experiment: Antibacterial activity against carbapenem resistant Acinetobacter baumannii isolate PR-401 assessed as bacterial growth inhibition by microdilution method; type: functional; in short: as §5
Pseudomonas aeruginosa [30] = experiment: Antibacterial activity against Pseudomonas aeruginosa isolate PR-627 leucine at 533 residue assessed as inhibition of bacterial growth by microdilution method; type: functional; in short: as §5
Acinetobacter baumannii [31] = experiment: Antibacterial activity against carbapenem resistant Acinetobacter baumannii isolate PR-399 assessed as bacterial growth inhibition by microdilution method; type: functional; in short: as §5

Penicillin-binding protein 3, sequence (Q51504 whole entry): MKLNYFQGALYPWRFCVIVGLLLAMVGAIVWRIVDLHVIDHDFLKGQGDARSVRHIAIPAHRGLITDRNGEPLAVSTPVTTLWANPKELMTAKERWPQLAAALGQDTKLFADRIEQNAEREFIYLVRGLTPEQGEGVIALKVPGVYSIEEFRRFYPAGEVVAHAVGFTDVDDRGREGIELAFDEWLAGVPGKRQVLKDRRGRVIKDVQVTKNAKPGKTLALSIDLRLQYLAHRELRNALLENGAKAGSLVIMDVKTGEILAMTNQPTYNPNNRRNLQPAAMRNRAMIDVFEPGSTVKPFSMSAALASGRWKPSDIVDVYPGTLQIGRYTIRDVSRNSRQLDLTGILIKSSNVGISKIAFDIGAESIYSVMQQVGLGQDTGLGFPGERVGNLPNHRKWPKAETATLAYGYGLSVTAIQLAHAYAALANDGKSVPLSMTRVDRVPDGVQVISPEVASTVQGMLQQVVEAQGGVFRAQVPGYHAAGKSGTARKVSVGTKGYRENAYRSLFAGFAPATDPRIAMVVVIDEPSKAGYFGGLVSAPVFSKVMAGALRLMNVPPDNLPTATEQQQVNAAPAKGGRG

For `CC(C)(O/N=C(\C(=O)N[C@H]1CN2CC(C(=O)NCCN3C(=O)c4cc(O)c(O)cc4C3=O)=C(C(=O)O)N2C1=O)c1nc(N)sc1Cl)C(=O)O`, the MIC (Acinetobacter baumannii [1]) was 8 µg/mL, the MIC (Acinetobacter baumannii [2]) was > 16 µg/mL and the MIC (Acinetobacter baumannii [3]) was 4 µg/mL. For the same compound, the solubility kinetic [4] was > 100 µM, the MIC (Acinetobacter baumannii [5]) was 1 µg/mL and the MIC (Pseudomonas aeruginosa [6]) was > 16 µg/mL. The Kcat/Km [7] was 0.003 µM⁻¹ s⁻¹, the MIC (Acinetobacter baumannii [8]) was > 16 µg/mL and the MIC (Pseudomonas aeruginosa [9]) was > 16 µg/mL. The Activity (Pseudomonas aeruginosa [10]) was “Dose-Dependent Effect”, the MIC (Acinetobacter baumannii [11]) was 4 µg/mL and the MIC (Acinetobacter baumannii [12]) was > 16 µg/mL. For the same compound, the MIC (Acinetobacter baumannii [13]) was ≤ 0.25 µg/mL, the MIC (Acinetobacter baumannii [14]) was 0.5 µg/mL and the MIC (Pseudomonas aeruginosa [15]) was ≤ 0.25 µg/mL. The MIC (Acinetobacter baumannii [16]) was 16 µg/mL, the IC50 [17] was 5 µM and the MIC [18] was ≤ 0.25 µg/mL. For the same compound, the MIC (Acinetobacter baumannii [19]) was ≤ 0.25 µg/mL, the MIC (Acinetobacter baumannii [20]) was ≤ 0.25 µg/mL and the MIC (Acinetobacter baumannii [21]) was > 16 µg/mL. The MIC (Acinetobacter baumannii [22]) was > 16 µg/mL, the MIC (Pseudomonas aeruginosa [23]) was > 16 µg/mL and the Kcat/Km [24] was 0.012 µM⁻¹ s⁻¹. For the same compound, the MIC (Acinetobacter baumannii [25]) was 8 µg/mL, the MIC (Acinetobacter baumannii [26]) was 16 µg/mL and the MIC (Acinetobacter baumannii [27]) was 16 µg/mL. For the same compound, the MIC (Acinetobacter baumannii [28]) was > 16 µg/mL, the MIC (Acinetobacter baumannii [29]) was > 16 µg/mL and the MIC (Pseudomonas aeruginosa [30]) was > 16 µg/mL. For the same compound, the MIC (Acinetobacter baumannii [31]) was > 16 µg/mL.

From ChEMBL document CHEMBL4842318, “A γ-lactam siderophore antibiotic effective against multidrug-resistant Pseudomonas aeruginosa, Klebsiella pneumoniae, and Acinetobacter spp” (Eur J Med Chem, 2021)
